Bioassay records deposited in PubChem BioAssay by several laboratories.
Most compounds without a hit are left out; they make up all but 1.6% or so of the library.
Pf gamet viab – inhibitors of late stage P. falciparum gametocyte viability; P. falciparum stage V gametocytes, ATP luminescence, 24 h; inhibition, % at 10.9 µM; 0.065% of 150,000 active;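 active means inhibition above the mean plus 3 SD of compounds within the control limits, set per campaign, cut at about 38% in these data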
Mdm2 ligase inh – Mdm2 E3 ligase (human) inhibition | signal enhancement, % at 5 µM | Q00987 | cell-based MDM2 ubiquitination luciferase reporter, 2 h; 0 = plate control, 100 = twice control, blank-subtracted | 0.11% of 210,000 active;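 active means signal enhancement of 30% or more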;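 further: luminescence tracks abundance of the self-degrading MDM2-luciferase fusion protein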
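Buffer or medium: Cells held in DMEM | Assay system: Stable mammalian line carrying autodegrading MDM2–luciferase fusion reporter | Quantity: 2000 cells/well | Times: 4 h settle plus 2 h compound, 37 °C | Doses: One concentration, 5 µM, with 0.2% DMSO | Technique: Luminescence with SteadyLite reagent, 15 min at room temperature | Benchmarks: Plate controls and plate blanks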
Wee1 stabilizer – inhibitors of human Wee1 degradation; 1.2% of 220,000 active; reporter increase, % at 5 µM; HeLa Luc-Wee1K328M stability, luciferase luminescence; 100% = proteasome inhibitor MG132 effect; P30291; AID 1321;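 active means activation above the mean of all tested compounds plus 3 SD, set per screening run, cut at about 8.8% in these data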;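 further: cells exposed to compound for 20 h before luminescence read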
Target sequence (P30291 whole entry K328M): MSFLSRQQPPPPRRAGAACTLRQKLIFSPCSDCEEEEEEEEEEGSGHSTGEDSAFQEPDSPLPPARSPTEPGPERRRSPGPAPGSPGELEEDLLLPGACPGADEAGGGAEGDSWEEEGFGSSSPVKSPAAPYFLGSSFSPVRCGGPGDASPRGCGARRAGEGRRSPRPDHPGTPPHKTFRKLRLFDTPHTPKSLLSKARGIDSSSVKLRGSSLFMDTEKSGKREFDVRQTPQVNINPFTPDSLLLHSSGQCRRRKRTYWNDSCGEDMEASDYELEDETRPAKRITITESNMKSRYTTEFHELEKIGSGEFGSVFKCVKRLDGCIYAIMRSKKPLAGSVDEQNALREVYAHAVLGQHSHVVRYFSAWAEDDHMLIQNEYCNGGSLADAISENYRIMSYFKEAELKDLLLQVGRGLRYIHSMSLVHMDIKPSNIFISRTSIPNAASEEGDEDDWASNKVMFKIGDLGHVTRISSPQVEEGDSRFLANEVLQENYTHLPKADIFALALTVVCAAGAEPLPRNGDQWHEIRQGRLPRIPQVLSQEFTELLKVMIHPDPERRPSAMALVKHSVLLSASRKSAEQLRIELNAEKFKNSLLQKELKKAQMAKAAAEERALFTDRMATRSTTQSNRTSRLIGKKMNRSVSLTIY
TNF necrop inh – TNF-alpha cell death inhibition in Jurkat FADD-/- cells. Jurkat FADD-/- TNF necroptosis rescue, ATP luminescence, 24 h; 0 = TNF only, 100 = no-TNF cells. activation (protection from cell death), % at 10 µM. 0.068% of 220,000 active. AID 463075;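 active means activation, meaning protection from cell death, of at least 50% relative to plate controls; inactive means activation below 50%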;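 further: necroptosis triggered by 40 ng/mL TNF-alpha added together with compound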
L929 necroptosis – L929 zVAD cell death inhibition | 0.38% of 220,000 active | viability rescue, % at 10 µM | L929 zVAD necroptosis rescue, ATP luminescence, 24 h; with zVAD 60 µM;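 active means activation, scaled between plate controls, above about 75%, limit read from the data; inactive means activation under that limit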
Wee1 stab conf – confirmation of human Wee1 degradation inhibitors; HeLa Luc-Wee1K328M degradation, luminescence; vehicle 0%, proteasome-blocked wells 100%; AID 1410; activation, % at 5 µM; 4% of 1,100 active; shares compounds with Wee1 stabilizer; in the data active means activation above about 8.9%
Each line names hits and unclear results; the compound was inactive in the other large screens (follow-up assays come after a bar, where shown).

Cc1ccc(S(=O)(=O)N2c3ccccc3OCC2C(C)(C)C)cc1 (centres undefined)	Wee1 stabilizer 21 | Wee1 stab conf inactive
Cc1nc2ccc(F)cc2cc1C(=O)Nc1ccc(Cl)c(Cl)c1	Wee1 stabilizer 14.8 | Wee1 stab conf inactive
CCCCn1c(=O)nc2n(-c3ccccc3C)c3ccccc3cc-2c1=O	none
O=Cc1cc2ccccc2nc1SCc1ccc(Cl)cc1	none
O=C(NCCc1ccccn1)C(F)(F)C(F)(F)C(F)(F)C(F)(F)C(F)(F)C(F)(F)C(F)(F)C(F)F	none
CC1=NN(c2ccccc2)C(=O)C1N=Nc1ccc(S(N)(=O)=O)cc1 (centres undefined)	none (no result: Pf gamet viab)
O=C(NCCO)C(F)(F)C(F)(F)C(F)(F)OC(F)(C(=O)NCCO)C(F)(F)F (centres undefined)	Wee1 stabilizer 12 | Wee1 stab conf inactive
Cc1cc(C)nc(NC(=O)c2ccc(Cl)cc2)n1	Wee1 stabilizer 17 | Wee1 stab conf inactive
Cc1nnc(NC(=O)c2ccc3ccccc3n2)s1	Wee1 stabilizer 14.1 | Wee1 stab conf inactive
Cc1ccc(-c2cn(S(=O)(=O)c3cccc4nsnc34)nc2N)cc1	none
Cn1c(NC(=O)Cc2cccc3ccccc23)cc(=O)n(C)c1=O	Wee1 stabilizer 13.1 (no result: Pf gamet viab) | Wee1 stab conf inactive
CC(O)C(NS(=O)(=O)c1ccc(Cl)cc1)C(=O)OCC(=O)Nc1cccnc1Cl (centres undefined)	Wee1 stabilizer 20 | Wee1 stab conf inactive
COc1ccc(C2CC(c3ccc4ccccc4c3)=NN2C(=O)COC(=O)C2CCC(=O)N2)cc1 (centres undefined)	Wee1 stabilizer 14 | Wee1 stab conf inactive
COc1ccc(N2CCN(C(c3ccc4ncccc4c3)c3nnnn3C(C)(C)C)CC2)cc1 (centres undefined)	Wee1 stabilizer 11.2 | Wee1 stab conf inactive
NS(=O)(=O)c1ccc(N/N=C2/CCCCC2C2CCCCC2)c([N+](=O)[O-])c1 (centres undefined)	none (no result: Pf gamet viab)
Cc1ccc([N+](=O)[O-])c(-c2n[nH]c(=S)n2-c2cccc(Cl)c2)c1	none
N/C(=N\OC(=O)c1ccccc1Cl)c1ccccn1	none (no result: Pf gamet viab)
Cc1c(NC(=O)Nc2ccc(Cl)c(Cl)c2)sc(=S)n1C	none (no result: Mdm2 ligase inh)
CNC(=O)c1ccc(Nc2nnc(-c3ccc(O)cc3)c3ccccc23)cc1	none (no result: Mdm2 ligase inh, Wee1 stabilizer, TNF necrop inh, L929 necroptosis)
O=C(CSCc1c(Cl)cccc1Cl)NN=C1CCCC1	none
O=C(/C=C/c1ccc(Cl)cc1)N(Cc1ccccc1)c1ccccn1	none
O=S1(=O)N=C(Nc2ccc(N3CCOCC3)c(Cl)c2)c2ccccc21	Wee1 stabilizer 11 | Wee1 stab conf inactive
Cc1ccc(S(=O)(=O)N2CCCCC2c2cccnc2)c(C)c1C (centres undefined)	none
CS(=O)(=O)N1CCc2cc(C(=O)NC3CC3)ccc21	Wee1 stabilizer 14.1 (no result: Pf gamet viab) | Wee1 stab conf inactive
COc1ccc2c(c1)c(=O)cc(-c1ccccc1)n2C	Wee1 stabilizer 11 (no result: Pf gamet viab) | Wee1 stab conf inactive
COc1ccccc1NC(=O)c1cc2ccccc2nc1C	none
COc1ccc(Br)c(C(=O)N2CCN(S(=O)(=O)/C=C/c3ccccc3)CC2)c1	none
Cc1cccc(C(=O)NC2=NCCS2)c1	Wee1 stabilizer 33 | Wee1 stab conf inactive
COc1ccc(C2N=C(c3ccccc3)C(C)(C)N2O)cc1 (centres undefined)	Wee1 stabilizer 31 | Wee1 stab conf inactive
NC(=O)c1ccccc1NC(=O)/C=C/c1ccccc1	none
Cc1nn(Cc2ccc(Cl)c(Cl)c2)c(C)c1NC(=O)c1noc2c1CCCCC2	none (no result: Pf gamet viab)
Cc1ccc(/C=C/C(=O)Nc2ccc(Oc3ccccc3)cc2)o1	Wee1 stabilizer 14.9 | Wee1 stab conf inactive
Cc1cc(C(=O)CSc2nc3ccccc3o2)c(C)n1CC1CCCO1 (centres undefined)	Wee1 stabilizer 10.9 (no result: Pf gamet viab) | Wee1 stab conf inactive
CCCSc1nsc(NC(=O)CCC)n1	Wee1 stabilizer 13.4 | Wee1 stab conf inactive
O=C(CN1C(=O)/C(=C\c2ccc(F)cc2)Oc2ccccc21)N1CCN(c2ccccn2)CC1	none
COCCn1c(SCC(=O)Nc2cccc(C)c2)nnc1C(C)C	none (no result: Pf gamet viab)
Cc1cc(O)c(-c2cc(C(=O)Nc3cccnc3)[nH]n2)cc1C	Wee1 stabilizer 17.6 | Wee1 stab conf inactive
CCN1CCc2nc(NC(=O)C(c3ccccc3)c3ccccc3)sc2C1	Wee1 stabilizer 11 (no result: Pf gamet viab) | Wee1 stab conf inactive
COc1cc(NC(=O)COC(=O)CNC(=O)c2ccc(Cl)cc2)c(C)cc1[N+](=O)[O-]	Wee1 stabilizer 12 | Wee1 stab conf inactive
COc1ccc(C(=O)N=c2sc3c(C)ccc(OC)c3n2C)cc1OC	Wee1 stabilizer 12.3 | Wee1 stab conf inactive
O=C(NC(=S)N(CCO)Cc1ccccc1)c1cc(Br)ccc1Cl	Wee1 stabilizer 11.2 (no result: Pf gamet viab) | Wee1 stab conf inactive
O=C(Nc1cc(S(=O)(=O)N2CCCC2)ccc1OCC(F)(F)F)c1ccccc1F	Wee1 stabilizer 13 (no result: L929 necroptosis) | Wee1 stab conf inactive
CN(C)C1=NC[C@H](Cc2ccccc2)N1CC1CCCCC1	none (no result: Mdm2 ligase inh, Wee1 stabilizer, TNF necrop inh, L929 necroptosis)
CCOC(=O)C(=Cc1c[nH]c2ccc(S(=O)(=O)N(C)C)cc12)C(=O)OCC	Wee1 stabilizer 12.0 | Wee1 stab conf inactive
O=C(CSc1cccc2cccnc12)N/N=C/c1ccncc1	none (no result: Pf gamet viab)
COc1ccccc1N(C)S(=O)(=O)c1ccc(Cl)c(C(=O)NC2=NCCS2)c1	Wee1 stabilizer 12 | Wee1 stab conf inactive
O=C(O)CCCC(=O)N1CCCC1	none
N#C/C(C(=O)NCc1ccccc1)=C1/SC(Cc2ccc(Cl)cc2)C(=O)N1c1ccccc1 (centres undefined)	none (no result: L929 necroptosis)
O=C(N/N=C/c1cccnc1)c1cc(-c2cccs2)nc2ccccc12	none (no result: Pf gamet viab, L929 necroptosis)
Cc1cccc(-n2c(=S)[nH]c3nc4c(cc3c2=O)COC(C)(C)C4)c1	Wee1 stabilizer 18 | Wee1 stab conf inactive
Cc1ccc(C#N)c(SCc2ccccc2F)n1	Wee1 stabilizer 11 | Wee1 stab conf inactive
CCCCC(=O)Nc1ccc(NC(=O)C2CC2)cn1	none (no result: Pf gamet viab)
O=C(CSc1nc2[nH]ncc2c(=O)n1-c1ccccc1)N1CCCCCC1	Wee1 stabilizer 12 (no result: Pf gamet viab) | Wee1 stab conf inactive
C/C(=N/NC(=O)c1ccncc1)C1=C(O)CC(C)(C)CC1=O	none
NS(=O)(=O)c1ccc(NS(=O)(=O)c2cccs2)cc1	none
CC(=O)OCC(=O)c1ccc2ccn(C(C)=O)c2c1	Wee1 stabilizer 14.3 | Wee1 stab conf inactive
CCOc1cc(-c2nc(-c3ccccc3OC)no2)cc(OCC)c1OCC	Wee1 stabilizer 14 | Wee1 stab conf inactive
Cc1[nH][nH]c(=O)c1C(c1ccc(O)c([N+](=O)[O-])c1)c1c(C)[nH][nH]c1=O	none
COc1ccccc1NC(=O)C(=O)N/N=C(\C)CC(=O)Nc1ccc(OCc2ccccc2)cc1	none
Cc1ccccc1OCc1csc(N)n1	Wee1 stabilizer 16 | Wee1 stab conf inactive
